Laboratory results: ChEMBL document CHEMBL5357039, “Physicochemical characterization of B-hydroxyphenyl phosphine borane derivatives and their evaluation as nuclear estrogen receptor ligands” (RSC Med Chem, 2024)
Calls of active or inactive are those of the source. No cut-off for these calls is given here.

Experiments:
[1] = system: Lipid bilayer; experiment: Immobilized artificial membrane partition coefficient, logK-IAMex of the compound by HPLC analysis; type: physicochemical
Procedure, shortened: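 Run on an IAM.PC.DD2 column. Mobile phase was 0.01 M PBS, or acetonitrile (40% to 25% v/v in 5% steps) in 0.01 M PBS, at pH 7.4. Dead time was taken with methanol. The 100% aqueous value was obtained by linear extrapolation from the acetonitrile runs. Mean of triplicates.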

[2] = Dissociation constant, pKa of the compound by pH-metric method; type: physicochemical; settings: in the assay text read “pH-dependent UV absorbance method” for “pH-metric method”
Procedure, shortened: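 Determined from the change in absorbance at λmax in pH-dependent UV spectra, recorded in 20:80 (w/w) methanol–phosphate buffer over pH 6.0–12.0. Meter pH corrected as pH* = pH(recorded) − 0.01. Triplicate measurements.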

[3] = Aqueous stability of the compound in PBS assessed as compound remaining at pH 7.4 incubated for 3 hrs by HPLC analysis; type: physicochemical; settings: read-out: Stability
Procedure, shortened: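 Test compound at 0.1 mM in acetonitrile/PBS (5:95 v/v), held 3 h at 37 °C. Analysed by reversed-phase C18 HPLC with the column at 37.0 °C and UV detection at the peak wavelength between 220 and 240 nm. Residual % = peak area at 3 h / peak area at t0 × 100. Mean of triplicate runs.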

[4] = 1-Octanol/water partition coefficient, logP of the compound by HPLC analysis; type: physicochemical
[5] = biological target: T1, Estrogen receptor (Homo sapiens, UniProt P03372); experiment: (§1) Agonist activity at human ERalpha expressed in HEK293 cells assessed as increase in […] activity incubated for 24 hrs by luciferase based microplate reader assay; type: cell-based
T1 sequence (P03372 whole entry): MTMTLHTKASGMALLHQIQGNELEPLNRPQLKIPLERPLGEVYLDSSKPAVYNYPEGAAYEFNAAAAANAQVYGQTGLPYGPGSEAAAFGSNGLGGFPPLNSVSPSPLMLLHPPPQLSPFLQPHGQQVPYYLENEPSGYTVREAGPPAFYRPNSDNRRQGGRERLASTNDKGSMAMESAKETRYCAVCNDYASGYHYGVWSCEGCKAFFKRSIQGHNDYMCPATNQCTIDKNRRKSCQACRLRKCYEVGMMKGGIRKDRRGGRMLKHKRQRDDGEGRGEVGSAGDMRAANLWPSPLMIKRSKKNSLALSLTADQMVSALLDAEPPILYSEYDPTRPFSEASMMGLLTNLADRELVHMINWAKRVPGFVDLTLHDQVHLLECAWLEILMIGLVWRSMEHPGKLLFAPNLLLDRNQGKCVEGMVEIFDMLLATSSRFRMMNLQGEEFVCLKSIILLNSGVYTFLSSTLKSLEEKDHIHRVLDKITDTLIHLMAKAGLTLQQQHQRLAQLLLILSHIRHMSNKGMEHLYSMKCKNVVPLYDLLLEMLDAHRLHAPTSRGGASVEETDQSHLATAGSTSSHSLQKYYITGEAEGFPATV

[6] = biological target: T2, Estrogen receptor (Homo sapiens) (UniProt P03372); experiment: as §1; type: cell-based
T2 sequence (whole entry): T1 sequence (P03372 whole entry)

logK-IAMex [1]	pKa [2]	remaining at 3 h [3]	logP [4]	EC50 [5]	Activity [6]	Structure (SMILES)
2.28	11.3	100%	4.19	4.09 µM		CC[P+](Bc1cccc(O)c1)(CC)c1ccccc1
2.73	10.7	99%	5.26			CC(C)(Cc1ccc(O)cc1)c1ccccc1
1.91	11.2	94.5%	3.18		inactive	C[P+](C)(Bc1ccc(O)cc1)c1ccccc1
3.05	10.9	96.2%	5.74			C[Si](C)(Cc1ccc(O)cc1)c1ccccc1
2.22	10.8	92.5%	4.36			CC(C)(C)Cc1ccc(O)cc1
1.71	11.3	99%	3.27	> 10 µM		C[P+](C)(Bc1cccc(O)c1)c1ccccc1
			4.79	> 10 µM		CC(C)[P+](Bc1ccc(O)cc1)(c1ccccc1)C(C)C
2.38	10.7	89.9%	4.91	1.41 µM		C[Si](C)(C)Cc1ccc(O)cc1
2.46	11.1	97.6%	4.11		inactive	CC[P+](Bc1ccc(O)cc1)(CC)c1ccccc1

Second part, the compound before the results:

Structure (SMILES)	logK-IAMex [1]	pKa [2]	remaining at 3 h [3]	logP [4]	EC50 [5]	Activity [6]
Oc1ccc(B[P+](C2CC2)(C2CC2)C2CC2)cc1				3.8	2.68 µM	
CCCC[P+](Bc1cccc(O)c1)(CCCC)CCCC				6.43		inactive
Oc1ccc(B[P+](C2CCCCC2)(C2CCCCC2)C2CCCCC2)cc1				7.22		inactive
Oc1ccc(B[P+](C2CCCC2)(C2CCCC2)C2CCCC2)cc1				6.23		inactive
C[P+](C)(C)Bc1ccc(O)cc1	0.8	11.3	99.9%	2.44		inactive
CC(C)[P+](Bc1cccc(O)c1)(c1ccccc1)C(C)C				4.93	3.45 µM	
CCCC[P+](Bc1ccc(O)cc1)(CCCC)CCCC				6.32		inactive
CC[P+](Bc1ccc(O)cc1)(CC)CC	1.81	11	99.3%	3.28		
C[P+](C)(C)Bc1cccc(O)c1	0.81	11.3	100%	2.55		inactive
CC(C)[P+](Bc1ccc(O)cc1)(C(C)C)C(C)C				4.56		
CC[P+](Bc1cccc(O)c1)(CC)CC	1.59	11.3	99.7%	3.47	> 10 µM	
